Assay outcomes (PubChem BioAssay)
HTRA1 inhibitor: blocks human HTRA1 serine peptidase. recombinant HTRA1, FP-rhodamine activity-based probe, fluorescence polarization. inhibition, % at 5.96 µM. 340,000 compounds, 0.5% hits. AID 504803; in the data active = inhibition above about 36%
TCR CD3 inh: human TCR-CD3 binding inhibition | TAMRA-labeled TCR probe fluorescence, biochemical | inhibition, % at 9.4 µM | 360,000 compounds, 0.37% hits | AID 651800; in the data active = inhibition above about 19%;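 note: recombinant mutant TCR 2C K166C tagged with TAMRA read by polarization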
pPAFAH inh: inhibitors of human plasma PAF acetylhydrolase (pPAFAH). recombinant pPAFAH, FP-rhodamine probe fluorescence polarization. inhibition, % at 3.39 µM. 330,000 compounds, 1.5% hits;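 active = inhibition above the mean inhibition across the screen plus 3 SD, cut at about 25% in these data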;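 note: inhibitors block binding of the rhodamine activity-based probe so polarization drops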
Target sequence (Q13093 whole entry, looked up): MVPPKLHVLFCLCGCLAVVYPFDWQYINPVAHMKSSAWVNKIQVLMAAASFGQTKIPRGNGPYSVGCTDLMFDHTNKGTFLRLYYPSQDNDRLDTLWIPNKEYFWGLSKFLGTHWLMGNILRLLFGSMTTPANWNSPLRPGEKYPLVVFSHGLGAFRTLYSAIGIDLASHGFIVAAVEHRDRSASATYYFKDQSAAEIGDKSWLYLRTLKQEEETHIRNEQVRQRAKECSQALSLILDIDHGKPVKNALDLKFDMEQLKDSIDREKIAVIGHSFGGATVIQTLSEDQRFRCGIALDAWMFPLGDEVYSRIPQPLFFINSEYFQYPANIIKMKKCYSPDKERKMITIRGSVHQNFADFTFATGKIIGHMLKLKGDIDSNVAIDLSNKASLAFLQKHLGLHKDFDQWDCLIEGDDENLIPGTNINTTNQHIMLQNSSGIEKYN
ABHD4 inh: inhibitors of mouse ABHD4. Q8VD66. purified mABHD4, FP-Rh probe fluorescence polarization. inhibition, % at 8.92 µM. 370,000 compounds, 0.54% hits;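 active = inhibition exceeding the mean over every tested compound plus 3 SD, cut at about 30% in these data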
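Doses – 8.92 µM, single dose · Material – wild-type mouse ABHD4 protein · Replication – single well per compound (singlicate) · Measure – percent inhibition of probe binding, normalized to plate controls · Schedule – 45 min compound pre-incubation plus 60 min probe step, 25 °C · Detection – fluorescence polarization with parallel and perpendicular emission, 525/598 nm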
SIAE inh: human SIAE inhibition, primary screen | Q9HAT2 | SIAE FP-Rh probe binding, fluorescence polarization | inhibition, % at 9.66 µM | 370,000 compounds, 0.69% hits;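 active = inhibition above a cutoff: mean of compounds within the control limits plus 3 SD of those, cut at about 17% in these data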
SIAE inh conf: confirmation of human SIAE inhibitors; SIAE FP-Rh activity-based probe, fluorescence polarization; inhibition, % at 9.66 µM; AID 1117263; 2,300 compounds, 13% hits; shares compounds with SIAE inh;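 active = mean inhibition of the replicates above the hit cutoff set in the primary screen, cut at about 17% in these data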;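 note: inhibitors lower polarization as more probe stays unbound to SIAE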
Hits are given with their value; . = inactive; / = no result shown. Rows were chosen to be rich in hits. Some 2.3% of all compounds tested hit in one or more screens of this group.

SMILES	HTRA1 inhibitor	TCR CD3 inh	pPAFAH inh	ABHD4 inh	SIAE inh	SIAE inh conf
COc1ccc(S(=O)(=O)Nc2cc3c4c(c2)CCN4C(=O)CC3)cc1	.	.	.	.	17	.
CN(C)c1cccc(/C=C2\CC3(OC(=O)c4ccccc4)CCCN2C3)c1 (stereo not drawn)	/	/	/	.	.	/
O=C(OC12CCCN(C1)/C(=C/c1ccc(Cl)cc1)C2)C1CCCCC1 (stereo not drawn)	/	/	/	.	17.8	.
COc1ccc(-c2csc3ncnc(N4CCN(S(=O)(=O)c5ccc(C)c(C)c5)CC4)c23)cc1	.	.	.	.	18.3	.
C=CCN1C=C2C(=O)C(C)(OC(=O)c3cccs3)C(=O)C=C2C=C1CCCC(=O)OC (stereo not drawn)	.	.	.	.	.	/
COc1ccc(CNC(=O)C2CSC(=O)C2)cc1 (stereo not drawn)	.	.	.	.	20.2	.
CC(=O)N1CCC2(CC1)C/C(=N\NC(=S)Nc1ccc(C)cc1)c1cc(O)ccc1O2	.	.	.	.	26.5	.
COc1ccc(NC(=O)c2cc(-c3ccco3)nc3ccccc23)cc1S(=O)(=O)N1CCOCC1	.	.	.	.	.	/
COc1ccc(CN(C)C(=O)c2ccc(NS(=O)(=O)c3ccc(F)cc3)cc2)c(OC)c1	.	.	.	.	.	/
Cc1nn(CC(=O)NC2CCCCC2)c(C)c1[N+](=O)[O-]	.	.	/	.	.	/
Cc1ccc(C(=O)NCc2cccc(C(F)(F)F)c2)cc1S(=O)(=O)N1CCCCC1	.	.	/	.	25	.
Cc1cc([N+](=O)[O-])nn1CCCC(=O)Nc1cc(Oc2ccccc2)cc([N+](=O)[O-])c1	.	.	.	.	.	/
COc1ccc(/C(C)=N/OCC(=O)N=Nc2c(O)[nH]c3ccccc23)cc1	.	.	.	.	20.9	.
CCOc1ccc(CCNC(=O)Cc2ccc(NC(=O)C3=C(C)OCCS3)cc2)cc1	.	.	.	.	18.8	.
CC(Sc1nc(N2CCOCC2)c2c(c1C#N)CC(C)(C)OC2)C(=O)O (stereo not drawn)	.	.	.	.	.	/
Cc1c(C(=O)N(Cc2ccc(N(C)C)cc2)CC2CCCO2)oc2ccccc12 (stereo not drawn)	.	.	.	.	.	/
CC1CCCN(c2nc3c(c(=O)[nH]c(=O)n3C)n2CCCc2ccccc2)C1 (stereo not drawn)	.	.	.	.	18	.
COC(=O)c1ccc2nc(C3CCCCC3)c(Cc3ccc(C)cc3)n2c1	/	.	/	.	.	/
Cc1cccc(NC(=O)COC(=O)c2ccc(C)c(S(=O)(=O)N3CCCCC3)c2)c1	.	.	.	.	.	/
COCCNC(=O)C1(C)CCN(Cc2cccc(Oc3ccccc3)c2)C1 (stereo not drawn)	/	.	/	.	.	/
COC(=O)CNC(=O)COC(=O)/C=C/c1ccccc1[N+](=O)[O-]	.	.	.	.	.	/
CCOc1ccc(/C=N/Nc2cc(N3CCOCC3)nc(C)n2)c(O)c1	.	.	.	.	31	26
CC(C)C(=O)c1cn(CC(=O)O)c2ccccc12	.	.	.	.	18.9	.
COc1ccccc1NC(=O)Cc1coc2cc(C)ccc12	.	.	.	.	.	/
O=S1(=O)c2c(cccc2N2CCSCC2)Oc2ccccc2CN1Cc1cn(Cc2cccc(F)c2)nn1	/	/	/	.	.	/
SMILES	HTRA1 inhibitor	TCR CD3 inh	pPAFAH inh	ABHD4 inh	SIAE inh	SIAE inh conf
CC(Sc1nc(N2CCCCC2)c2c(c1C#N)CCCC2)C(=O)O (stereo not drawn)	.	.	.	.	22	.
Cc1ccc(OCC(=O)OCc2nc3scc(-c4ccccc4)c3c(=O)[nH]2)cc1C	.	.	.	.	18.4	.
Cn1cc([N+](=O)[O-])c(C(=O)N/N=C/c2ccncc2)n1	.	.	.	.	17	.
Cc1ccc(-c2n[nH]c(=S)n2-c2ccccc2)cc1	.	.	.	.	.	/
COC(=O)C(C(=O)OC)c1ccccc1CNS(=O)(=O)c1ccc(C)cc1	/	.	/	.	.	/
C/C(=N/NC(=O)c1cc2ccccc2cc1O)c1ccco1	.	.	40	.	23	.
CC(COc1ccc(S(C)(=O)=O)cc1)CN1CCC(C(O)(c2ccccc2)c2ccccc2)CC1 (stereo not drawn)	/	/	/	.	.	/
CCCCNC(=O)C[C@@H]1C[C@]2(C(=O)OCC)CCC3=C2N(CCC3)C1=O	/	/	/	.	.	/
CC(=O)N1CCCN(S(=O)(=O)c2ccc3c(c2)oc(=O)n3C)CC1	/	/	/	.	.	/
Cc1ccc(-c2nc3ccc(C(=O)O)cc3nc2-c2ccc(C)cc2)cc1	.	.	.	.	.	/
Cc1cc(C(=O)COC(=O)c2ccc[nH]c2=O)c(C)n1C1CC1	.	.	.	.	22.8	.
CC(C)(C)C(=O)OC12CCCN(C1)/C(=C/c1cccnc1)C2 (stereo not drawn)	/	/	/	.	.	/
COCc1cccc(-c2cc(C(=O)OC)c3n(c2=O)CCC3)c1	/	/	/	.	.	/
O=C(N[C@@H](Cc1cccnc1)C(=O)N1CCC[C@H]1C(=O)NCCc1ccccc1Cl)c1ccc(Cl)cc1Cl	/	.	/	.	.	/
COc1ccc(/C=C2\CC3(OC(=O)C4CCCCC4)CCCN2C3)cc1 (stereo not drawn)	/	/	/	.	.	/
CCN(CC)c1ccc(NC(=O)c2cc3c(C)nn(-c4ccccc4)c3s2)cc1	/	/	/	.	.	/
COc1cc(/C=N/NC(=O)c2ccc(CSc3nc4ccccc4[nH]3)cc2)ccc1O	/	.	.	.	19	.
CC1CC(C)(C)CC2(C1)NC(=O)N(CC(=O)N(C)Cc1nc3ccccc3c(=O)[nH]1)C2=O (stereo not drawn)	.	.	.	.	18.5	.
CC(C)CC(=O)NC(=S)NNC(=O)c1ccc([N+](=O)[O-])cc1	.	.	.	.	30.8	.
CCN(CC)CCNc1nc2c(c(=O)[nH]c(=O)n2C)n1CCCc1ccccc1	.	.	.	.	19	.
CC(C)(C)OC(=O)NCc1ccccc1/C=C/S(=O)(=O)NCc1ccc(F)cc1	/	/	/	.	.	/
COC(=O)c1c(NS(=O)(=O)c2ccc3ccccc3c2)sc2c1CCCC2	.	.	.	.	.	/
COc1ccccc1CNc1nc(NCc2ccccc2OC)c2sccc2n1	/	.	/	.	20	.
COc1ccccc1NCCC(=O)OCC(=O)NCc1ccco1	.	.	.	.	27	.
CN(Cc1ccccc1)C(=O)c1ccco1	.	.	.	.	.	/
SMILES	HTRA1 inhibitor	TCR CD3 inh	pPAFAH inh	ABHD4 inh	SIAE inh	SIAE inh conf
CC1CCCC(NC(=O)COC(=O)c2ccc3ccccc3n2)C1C (stereo not drawn)	.	.	.	.	.	/
CC(C)c1ccc(NC(=O)COC(=O)CC2CCCC2)cc1	.	.	.	.	20.0	.
Cc1ccc(Nc2ccccc2)cc1	.	.	.	.	.	/
N#Cc1ccc(/C=C2\CC3(OC(=O)C4CCCC4)CCCN2C3)cc1 (stereo not drawn)	/	/	/	.	22.6	.
CS(=O)(=O)c1ccc(Cl)c(NC(=O)c2cccc(N3C(=O)CCC3=O)c2)c1	.	.	.	.	19.3	.
COc1ccc(-c2nn(-c3ccccc3)cc2/C=N/Nc2ccc3ccccc3n2)cc1OC	.	.	.	.	18.6	.
